According to ChEMBL document CHEMBL4017537, “Discovery of a Potent and Specific M. tuberculosis Leucyl-tRNA Synthetase Inhibitor: (S)-3-(Aminomethyl)-4-chloro-7-(2-hydroxyethoxy)benzo[c][1,2]oxaborol-1(3H)-ol (GSK656)” (J Med Chem, 2017):

Experiments:
[1] = target: Leucine--tRNA ligase, cytoplasmic (Homo sapiens, UniProt Q9P2J5); assay: Inhibition of human N-terminal 6His-tagged cytoplasmic LeuRS expressed in Escherichia coli BL21(DE3) assessed as […] after 20 mins by liquid scintillation counting analysis
Leucine--tRNA ligase, cytoplasmic, sequence (Q9P2J5 whole entry): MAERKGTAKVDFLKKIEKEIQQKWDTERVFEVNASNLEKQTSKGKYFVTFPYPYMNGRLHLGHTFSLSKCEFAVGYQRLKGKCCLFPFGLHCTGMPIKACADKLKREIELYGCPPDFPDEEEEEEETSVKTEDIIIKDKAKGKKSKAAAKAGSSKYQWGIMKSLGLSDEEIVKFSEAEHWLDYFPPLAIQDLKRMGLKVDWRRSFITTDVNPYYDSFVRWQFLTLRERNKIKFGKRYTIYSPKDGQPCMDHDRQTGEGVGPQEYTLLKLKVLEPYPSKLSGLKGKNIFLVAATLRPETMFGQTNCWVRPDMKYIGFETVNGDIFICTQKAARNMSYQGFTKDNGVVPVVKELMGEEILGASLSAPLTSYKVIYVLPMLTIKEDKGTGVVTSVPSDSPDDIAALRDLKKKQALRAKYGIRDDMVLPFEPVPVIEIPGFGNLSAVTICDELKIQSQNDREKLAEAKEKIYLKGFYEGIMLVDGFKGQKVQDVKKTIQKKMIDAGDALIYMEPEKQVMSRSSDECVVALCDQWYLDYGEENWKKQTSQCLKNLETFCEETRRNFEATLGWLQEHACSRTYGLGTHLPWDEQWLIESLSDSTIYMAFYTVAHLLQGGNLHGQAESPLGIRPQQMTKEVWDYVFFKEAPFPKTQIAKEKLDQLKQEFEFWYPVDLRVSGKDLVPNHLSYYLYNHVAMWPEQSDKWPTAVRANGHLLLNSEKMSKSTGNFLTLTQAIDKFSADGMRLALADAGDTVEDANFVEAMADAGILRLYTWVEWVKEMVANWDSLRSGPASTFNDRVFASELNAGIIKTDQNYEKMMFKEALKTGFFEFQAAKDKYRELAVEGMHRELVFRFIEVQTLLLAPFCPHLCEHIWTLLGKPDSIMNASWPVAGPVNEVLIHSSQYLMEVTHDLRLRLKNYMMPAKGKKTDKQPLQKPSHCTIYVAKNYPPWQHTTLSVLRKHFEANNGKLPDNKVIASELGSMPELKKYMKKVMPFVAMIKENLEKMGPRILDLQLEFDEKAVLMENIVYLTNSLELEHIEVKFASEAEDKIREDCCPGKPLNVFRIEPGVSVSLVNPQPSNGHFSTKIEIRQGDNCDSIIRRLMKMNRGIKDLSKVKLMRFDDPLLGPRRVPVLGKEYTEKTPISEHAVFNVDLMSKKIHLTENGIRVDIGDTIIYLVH

[2] = Volume of distribution at steady state in C57BL/6 mouse at 5.5 mg/kg, iv administered as single dose measured up to 24 hrs by LC-MS/MS analysis; format: ADME, organism-based; settings: in vivo, read-out: Vdss
In short: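 C57BL/6 female mice (18−20 g) got one intravenous dose in saline. Whole blood (15 μL) was taken by lateral tail-vein puncture from each of 3 mice at 5, 15 and 30 min and at 1, 2, 4, 8 and 24 h postdose, and drug concentrations were measured in peripheral blood.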

[3] = Half life in C57BL/6 mouse at 5.5 mg/kg, iv administered as single dose measured up to 24 hrs by LC-MS/MS analysis; format: ADME, organism-based; settings: in vivo
Mus musculus [4] = assay: Dose normalized AUC (0 to infinity) in C57BL/6 mouse at 5.5 mg/kg, iv administered as single dose measured up to 24 hrs by LC-MS/MS analysis; format: ADME, organism-based; settings: in vivo
[5] = Clearance in C57BL/6 mouse at 5.5 mg/kg, iv administered as single dose measured up to 24 hrs by LC-MS/MS analysis; format: ADME, organism-based; settings: in vivo
[6] = Cmax in C57BL/6 mouse at 30 mg/kg administered as single dose via oral gavage measured up to 24 hrs by LC-MS/MS analysis; format: ADME, organism-based; set-up: dose 30 mg/kg, route oral; settings: in vivo
[7] = Tmax in C57BL/6 mouse at 30 mg/kg administered as single dose via oral gavage measured up to 24 hrs by LC-MS/MS analysis; format: ADME, organism-based; settings: in vivo
In short: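 C57BL/6 female mice (18−20 g) got one oral gavage dose of 30 mg/kg in 1% methylcellulose. Peripheral whole blood was sampled from 15 min to 24 h postdose, n = 3 mice per time point, and drug concentrations were measured in blood.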

[8] = AUC (0 to 24 hrs) in C57BL/6 mouse at 30 mg/kg administered as single dose via oral gavage by LC-MS/MS analysis; format: ADME, organism-based; set-up: time < 24 hr, dose 30 mg/kg, route oral; settings: in vivo
Mus musculus [9] = assay: Dose normalized AUC (0 to 24 hrs) in C57BL/6 mouse at 30 mg/kg administered as single dose via oral gavage by LC-MS/MS analysis; format: ADME, organism-based; settings: in vivo
[10] = Oral bioavailability in C57BL/6 mouse at 30 mg/kg administered as single dose via gavage measured up to 24 hrs by LC-MS/MS analysis; format: ADME, organism-based; settings: in vivo
[11] = tested on: Mycobacterium tuberculosis; assay: Antimicrobial activity against Mycobacterium tuberculosis H37Rv infected in C57BL/6J mouse assessed as bacterial load in lungs at 0.1 mg/kg qd administered for 8 consecutive weeks starting from 6 weeks post infection measured 24 hrs post last dose (reference value: 6.4 +/- 0.3 log10CFU); format: functional
In short: (§1)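 C57BL/6J mice infected intratracheally with ~10² CFU M. tuberculosis H37Rv. Dosed QD, 7 days/week, for 8 weeks starting 6 weeks post-infection; killed ≥24 h after last dose. Lung homogenates plated on 7H11/10% OADC for 21 days at 37 °C. n = 3 per dose group, 7 for controls; mean (SD); ANOVA with Dunnett's test versus 14-week untreated.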

[12] = tested on: Mycobacterium tuberculosis; assay: Antimicrobial activity against Mycobacterium tuberculosis H37Rv infected in C57BL/6J mouse assessed as bacterial load in lungs at 0.3 mg/kg qd administered for 8 consecutive weeks starting from 6 weeks post infection measured 24 hrs post last dose (reference value: 6.4 +/- 0.3 log10CFU); format: functional; in short: as §1
[13] = tested on: Mycobacterium tuberculosis; assay: Antimicrobial activity against Mycobacterium tuberculosis H37Rv infected in C57BL/6J mouse assessed as bacterial load in lungs at 1 mg/kg qd administered for 8 consecutive weeks starting from 6 weeks post infection measured 24 hrs post last dose (reference value: 6.4 +/- 0.3 log10CFU); format: functional; in short: as §1
[14] = tested on: Mycobacterium tuberculosis; assay: Antimicrobial activity against Mycobacterium tuberculosis H37Rv infected in C57BL/6J mouse assessed as bacterial load in lungs at 3 mg/kg qd administered for 8 consecutive weeks starting from 6 weeks post infection measured 24 hrs post last dose (reference value: 6.4 +/- 0.3 log10CFU); format: functional; in short: as §1
[15] = tested on: Mycobacterium tuberculosis; assay: Antimicrobial activity against Mycobacterium tuberculosis H37Rv infected in C57BL/6J mouse assessed as bacterial load in lungs at 10 mg/kg qd administered for 8 consecutive weeks starting from 6 weeks post infection measured 24 hrs post last dose (reference value: 6.4 +/- 0.3 log10CFU); format: functional; in short: as §1
[16] = Toxicity in mouse administered qd; settings: in vivo
[17] = Toxicity in mouse; format: organism-based; settings: in vivo
[18] = Clearance in C57BL/6 mouse at 28.5 mg/kg, iv administered as single dose measured up to 8 hrs by LC-MS/MS analysis; format: ADME, organism-based; settings: in vivo
[19] = Half life in C57BL/6 mouse at 28.5 mg/kg, iv administered as single dose measured up to 8 hrs by LC-MS/MS analysis; format: ADME, organism-based; settings: in vivo
[20] = AUC (0 to infinity) in C57BL/6 mouse at 28.5 mg/kg, iv administered as single dose measured up to 8 hrs by LC-MS/MS analysis; format: ADME, organism-based; set-up: dose 28.5 mg/kg, time infinity, route intravenous; settings: in vivo
Mus musculus [21] = assay: Dose normalized AUC (0 to infinity) in C57BL/6 mouse at 28.5 mg/kg, iv administered as single dose measured up to 8 hrs by LC-MS/MS analysis; format: ADME, organism-based; settings: in vivo
[22] = Cmax in C57BL/6 mouse at 26.1 mg/kg administered as single dose via oral gavage measured up to 24 hrs by LC-MS/MS analysis; format: ADME, organism-based; set-up: dose 26.1 mg/kg, route oral; settings: in vivo
[23] = Tmax in C57BL/6 mouse at 26.1 mg/kg administered as single dose via oral gavage measured up to 24 hrs by LC-MS/MS analysis; format: ADME, organism-based; settings: in vivo
[24] = AUC (0 to 24 hrs) in C57BL/6 mouse at 26.1 mg/kg administered as single dose via oral gavage by LC-MS/MS analysis; format: ADME, organism-based; set-up: dose 26.1 mg/kg, time < 24 hr, route oral; settings: in vivo
Mus musculus [25] = assay: Dose normalized AUC (0 to 24 hrs) in C57BL/6 mouse at 26.1 mg/kg administered as single dose via oral gavage by LC-MS/MS analysis; format: ADME, organism-based; settings: in vivo
[26] = Oral bioavailability in C57BL/6 mouse at 26.1 mg/kg administered as single dose via gavage measured up to 24 hrs by LC-MS/MS analysis; format: ADME, organism-based; settings: in vivo
Mus musculus [27] = assay: Dose normalized AUC (0 to infinity) in CD-1 mouse at 30 mg/kg, iv after 24 hrs by LC-MS/MS analysis; format: ADME, organism-based; settings: in vivo
[28] = Tmax in CD-1 mouse at 30 mg/kg administered via oral gavage after 24 hrs by LC-MS/MS analysis; format: ADME, organism-based; settings: in vivo
[29] = AUC (0 to 24 hrs) in CD-1 mouse at 30 mg/kg administered via oral gavage by LC-MS/MS analysis; format: ADME, organism-based; set-up: dose 30 mg/kg, time < 24 hr, route oral; settings: in vivo
Mus musculus [30] = assay: Dose normalized AUC (0 to 24 hrs) in CD-1 mouse at 30 mg/kg administered via oral gavage by LC-MS/MS analysis; format: ADME, organism-based; settings: in vivo
Mus musculus [31] = assay: Toxicity in mouse at 50 mg/kg, qd; format: organism-based; settings: in vivo
Mus musculus [32] = assay: Toxicity in mouse at 150 mg/kg; format: organism-based; settings: in vivo
In short: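 Maximum single tolerated dose study: healthy mice each got one dose, and tolerability was judged across escalating dose levels.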

For Cl.NC[C@H]1OB(O)c2c(OCCO)ccc(Cl)c21, the IC50 [1] was 132 µM, the Vd [2] was 2.3 L/kg and the half-life [3] was 3.6 h. The AUC/dose (Mus musculus [4]) was 2.03 µg·h/mL/mg/kg, the clearance [5] was 8.5 mL/min/kg and the Cmax [6] was 17800 ng/mL. For the same compound, the Tmax [7] was 0.9 h, the AUC(0-t) at 24 h [8] was 88200 ng·h/mL and the AUC/dose (Mus musculus [9]) was 2.94 µg·h/mL. For the same compound, the bioavailability [10] was 100%, the Activity [11] was 6.4 log10CFU and the Activity [12] was 6 log10CFU. For the same compound, the Activity [13] was 4.7 log10CFU, the Activity [14] was 4.6 log10CFU and the Activity [15] was 4.3 log10CFU. The MTD [16] was 100 mg/kg and the MTD [17] was 300 mg/kg.

In the case of CCOc1ccc(Br)c2c1B(O)O[C@@H]2CN, the clearance [18] is reported as 6.6 mL/min/kg, the half-life [19] is reported as 3.1 h and the AUC(0-inf) [20] is reported as 72300 ng·h/mL. For the same compound, the AUC/dose (Mus musculus [21]) was 2.54 µg·h/mL/mg/kg, the Cmax [22] was 11100 ng/mL and the Tmax [23] was 2 h. The AUC(0-t) at 24 h [24] was 77900 ng·h/mL, the AUC/dose (Mus musculus [25]) was 2.98 µg·h/mL and the bioavailability [26] was 100%. For the same compound, the AUC/dose (Mus musculus [27]) was 1.45 µg·h/mL/mg/kg, the Tmax [28] was 0.5 h and the AUC(0-t) at 24 h [29] was 57600 ng·h/mL. The AUC/dose (Mus musculus [30]) was 1.92 µg·h/mL, the Activity (Mus musculus [31]) was “Toxic” and the Activity (Mus musculus [32]) was “Toxic”.
